Laboratory results published in ChEMBL document CHEMBL4765243, “Discovery of Novel Bromophenol-Thiosemicarbazone Hybrids as Potent Selective Inhibitors of Poly(ADP-ribose) Polymerase-1 (PARP-1) for Use in Cancer” (J Med Chem, 2019).
pIC50: −log10 of the molar value.

Experiments:
Caco-2 [1] = experiment: Antiproliferative activity against human Caco-2 cells assessed as cell growth inhibition incubated for 48 hrs by MTT assay; format: functional, cell-based; conditions: Caco-2, 48 h
In short: (§1)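 Cells seeded in 96-well plates and exposed to compounds for 48 h; viability read by MTT. Each experiment repeated three times. SK-OV-3 grown in McCOY's 5A, Bel-7402 and HL-7702 in RPMI-1640, HepG2 in DMEM, Caco-2 in MEM.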

[2] = Toxicity in Balb/c nude mouse xenografted with human SKOV3 cells assessed as change in body weight at 25 mg/kg, po for 21 days and measured every third day; format: organism-based; conditions: in vivo, 504 h, time 21 day
In short: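 Female BALB/c nu/nu mice, 6-8 weeks old, kept under SPF conditions. Each received 5×10^6 SK-OV-3 cells s.c. At 80–120 mm3 tumour volume, mice were split into four groups (n=6). […] Caliper measurement every three days; volume = X × (Y2/2).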

SK-OV-3 [3] = experiment: Antiproliferative activity against human SK-OV-3 cells assessed as cell growth inhibition incubated for 48 hrs by MTT assay; format: functional, cell-based; conditions: SK-OV-3, 48 h; in short: as §1
HepG2 [4] = experiment: Antiproliferative activity against human HepG2 cells assessed as cell growth inhibition incubated for 48 hrs by MTT assay; format: functional, cell-based; conditions: HepG2, 48 h; in short: as §1
Bel-7402 [5] = experiment: Antiproliferative activity against human Bel-7402 cells assessed as cell growth inhibition incubated for 48 hrs by MTT assay; format: functional, cell-based; conditions: Bel-7402, 48 h; in short: as §1
L02 = experiment: Cytotoxicity against human HL7702 cells assessed as cell growth inhibition incubated for 48 hrs by MTT assay; format: cell-based; conditions: L02, 48 h; in short: as §1
Bel-7402 [6] = experiment: Antiproliferative activity against human Bel-7402 cells assessed as cell growth inhibition at 20 uM incubated for 48 hrs by MTT assay relative to control; format: functional
[7] = Cytotoxicity against human HL7702 cells assessed as cell growth inhibition at 20 uM incubated for 48 hrs by MTT assay relative to control; format: cell-based; conditions: HL7702 (L02) cells
[8] = biological target: Poly [ADP-ribose] polymerase 2 (Homo sapiens, UniProt Q9UGN5); experiment: Inhibition of human recombinant N-terminal GST-tagged PARP-2 expressed in Baculovirus infected Sf9 cells assessed as reduction in NAD+-dependent ADP ribosylation using histone mixture (H2A and H2B) as substrate in presence of activated DNA incubated for 30 mins by chemiluminescence assay
[9] = biological target: T1, Poly [ADP-ribose] polymerase 1 (Homo sapiens, UniProt P09874); experiment: Inhibition of human recombinant GST-tagged PARP-1 expressed in Escherichia coli assessed as reduction in NAD+-dependent ADP ribosylation incubated for 30 mins in presence and NAD by resazurin dye based fluorescence analysis
[10] = Selectivity index, ratio of IC50 for inhibition of human recombinant N-terminal GST-tagged PARP-2 to IC50 for inhibition of human recombinant GST-tagged PARP-1
HepG2 [11] = experiment: Antiproliferative activity against human HepG2 cells assessed as cell growth inhibition at 20 uM incubated for 48 hrs by MTT assay relative to control; format: functional
Caco-2 [12] = experiment: Antiproliferative activity against human Caco-2 cells assessed as cell growth inhibition at 20 uM incubated for 48 hrs by MTT assay relative to control; format: functional
[13] = biological target: T1, Poly [ADP-ribose] polymerase 1; conditions: dose 100.0 nM, time 30.0 min
SK-OV-3 [14] = experiment: Antiproliferative activity against human SK-OV-3 cells assessed as cell growth inhibition at 20 uM incubated for 48 hrs by MTT assay relative to control; format: functional

T1 sequence (P09874 whole entry): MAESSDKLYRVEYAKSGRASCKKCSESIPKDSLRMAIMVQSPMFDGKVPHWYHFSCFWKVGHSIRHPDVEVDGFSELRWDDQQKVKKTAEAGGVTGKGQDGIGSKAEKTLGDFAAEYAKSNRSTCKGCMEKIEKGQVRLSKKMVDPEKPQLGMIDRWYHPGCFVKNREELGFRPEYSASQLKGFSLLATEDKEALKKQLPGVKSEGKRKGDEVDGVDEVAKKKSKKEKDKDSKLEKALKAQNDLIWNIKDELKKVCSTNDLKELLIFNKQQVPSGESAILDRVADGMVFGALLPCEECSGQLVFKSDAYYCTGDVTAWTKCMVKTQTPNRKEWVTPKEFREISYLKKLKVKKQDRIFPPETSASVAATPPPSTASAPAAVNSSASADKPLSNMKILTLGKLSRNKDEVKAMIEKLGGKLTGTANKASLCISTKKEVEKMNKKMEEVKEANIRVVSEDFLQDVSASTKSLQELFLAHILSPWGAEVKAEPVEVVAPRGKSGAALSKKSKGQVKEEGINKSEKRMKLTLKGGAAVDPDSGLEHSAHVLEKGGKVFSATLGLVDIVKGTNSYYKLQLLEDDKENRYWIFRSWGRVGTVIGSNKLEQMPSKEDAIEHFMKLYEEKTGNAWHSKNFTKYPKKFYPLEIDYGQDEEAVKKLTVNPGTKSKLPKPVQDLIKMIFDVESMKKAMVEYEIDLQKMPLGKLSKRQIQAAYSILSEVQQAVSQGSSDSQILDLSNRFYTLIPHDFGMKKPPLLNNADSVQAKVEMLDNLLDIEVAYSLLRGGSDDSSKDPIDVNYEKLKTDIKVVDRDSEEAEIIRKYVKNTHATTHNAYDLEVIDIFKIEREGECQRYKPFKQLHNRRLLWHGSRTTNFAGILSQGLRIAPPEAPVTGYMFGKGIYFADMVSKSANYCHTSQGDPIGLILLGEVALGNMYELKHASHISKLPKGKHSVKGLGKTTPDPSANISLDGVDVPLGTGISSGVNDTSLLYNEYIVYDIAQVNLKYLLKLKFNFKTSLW
Sequence of Poly [ADP-ribose] polymerase 2 (Q9UGN5 whole entry): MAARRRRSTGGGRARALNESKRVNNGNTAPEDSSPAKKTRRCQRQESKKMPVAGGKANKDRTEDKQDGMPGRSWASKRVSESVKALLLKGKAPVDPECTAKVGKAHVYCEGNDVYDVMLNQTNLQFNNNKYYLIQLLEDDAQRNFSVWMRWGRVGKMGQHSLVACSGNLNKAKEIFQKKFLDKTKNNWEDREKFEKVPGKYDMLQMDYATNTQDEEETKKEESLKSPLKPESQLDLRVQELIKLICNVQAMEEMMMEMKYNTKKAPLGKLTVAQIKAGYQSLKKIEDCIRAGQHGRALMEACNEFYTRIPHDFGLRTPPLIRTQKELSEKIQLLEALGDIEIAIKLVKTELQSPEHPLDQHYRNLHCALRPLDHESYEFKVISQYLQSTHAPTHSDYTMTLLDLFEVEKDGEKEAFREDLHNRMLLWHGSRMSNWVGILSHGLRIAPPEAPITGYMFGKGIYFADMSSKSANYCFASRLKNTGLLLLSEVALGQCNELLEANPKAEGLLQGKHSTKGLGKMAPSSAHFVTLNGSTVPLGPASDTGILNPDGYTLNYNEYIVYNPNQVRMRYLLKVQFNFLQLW

| pIC50 (Caco-2 [1]) | pIC50 (SK-OV-3 [3]) | pIC50 (HepG2 [4]) | pIC50 (Bel-7402 [5]) | pIC50 [8] | pIC50 [9] | Ratio IC50 [10] | inhibition [13] | SMILES | Activity [2] | pIC50 (L02) | inhibition at 20 µM (Bel-7402 [6]) | inhibition at 48 h, 20 µM [7] | inhibition at 20 µM (HepG2 [11]) | inhibition at 20 µM (Caco-2 [12]) | inhibition at 20 µM (SK-OV-3 [14]) |
| --- | --- | --- | --- | --- | --- | --- | --- | --- | --- | --- | --- | --- | --- | --- | --- |
| 4.18 | 5.50 | 4.37 | 4.45 |  |  |  |  | O=C(c1cc(Cc2n[nH]c(=O)c3ccccc23)ccc1F)N1CCN(C(=O)C2CC2)CC1 [OLAPARIB] | Non-Toxic | 4.59 |  |  |  |  |  |
| 4.80 | 4.74 | 4.58 | 4.62 | < 6.00 | 6.73 | > 5.37 | 51.5% | COc1cc(/C=N/NC(=S)NCCCN2CCOCC2)c(Br)c(Br)c1OC |  | 4.54 | 89.7% | 51% | 40.2% | 45.9% | 71.5% |
| 4.95 | 4.81 | 4.98 | 5.16 | < 6.00 | 7.23 | > 17.2 | 72.2% | CCOC(=O)c1ccc(NC(=S)N/N=C/c2cc(OC)c(OC)c(Br)c2Br)cc1 |  | 5.00 | 71.9% | 97.7% | 73% | 76.5% | 70% |
